DNA FID counter = compounds displacing fluorescent DNA intercalator, primary screen, artefact control for HCV NS3 helicase inhibitor project, biochemical, FID fluorescence; DNA fluorescent intercalator displacement; inhibition, % at 7.9 µM; 290,000 tested, 0.17% active; AID 1845, 2009; in the data active = inhibition above about 37%;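 also: higher means more ethidium bromide displaced from hairpin DNA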
Apaf-1 inh = inhibitors of human Apaf-1 apoptosome, primary screen, biochemical, DEVD-Rh110 fluorescence, uHTS; AID 489030, 2010; reconstituted apoptosome caspase-3 activity; Apoptotic protease-activating factor 1 (Homo sapiens), O14727; inhibition, % at 20 µM; 330,000 tested, 0.71% active; active = inhibition of at least 40% at 20 µM
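detection = Rh110 fluorescence intensity | test system = biochemical Apaf-1 apoptosome reconstitution | also added = cytochrome c and DEVD-Rh110 substrate | schedule = 30 min plus 50 min, RT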
ANO1 activ = TMEM16A chloride channel activators or potentiators, primary screen, cell-based, HTS; AID 623877, 2012; HEK293 TMEM16A/YFP-H148Q/I152L, iodide quench fluorescence; active compounds read low; 340,000 tested, 0.3% active; Anoctamin-1 (Mus musculus), Q8BHY3; B-score at 10 µM;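 active = fluorescence-ratio B-score plate-corrected deviation score at least 3 library SD below zero, with starting fluorescence score within 5 deviations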;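 also: channel opened by trigger with iodide after compound preincubation; score built on the fluorescence ratio of max minus min over baseline; more negative score means more quench and so TMEM16A activation or potentiation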
Target sequence (Q8BHY3 whole entry, looked up): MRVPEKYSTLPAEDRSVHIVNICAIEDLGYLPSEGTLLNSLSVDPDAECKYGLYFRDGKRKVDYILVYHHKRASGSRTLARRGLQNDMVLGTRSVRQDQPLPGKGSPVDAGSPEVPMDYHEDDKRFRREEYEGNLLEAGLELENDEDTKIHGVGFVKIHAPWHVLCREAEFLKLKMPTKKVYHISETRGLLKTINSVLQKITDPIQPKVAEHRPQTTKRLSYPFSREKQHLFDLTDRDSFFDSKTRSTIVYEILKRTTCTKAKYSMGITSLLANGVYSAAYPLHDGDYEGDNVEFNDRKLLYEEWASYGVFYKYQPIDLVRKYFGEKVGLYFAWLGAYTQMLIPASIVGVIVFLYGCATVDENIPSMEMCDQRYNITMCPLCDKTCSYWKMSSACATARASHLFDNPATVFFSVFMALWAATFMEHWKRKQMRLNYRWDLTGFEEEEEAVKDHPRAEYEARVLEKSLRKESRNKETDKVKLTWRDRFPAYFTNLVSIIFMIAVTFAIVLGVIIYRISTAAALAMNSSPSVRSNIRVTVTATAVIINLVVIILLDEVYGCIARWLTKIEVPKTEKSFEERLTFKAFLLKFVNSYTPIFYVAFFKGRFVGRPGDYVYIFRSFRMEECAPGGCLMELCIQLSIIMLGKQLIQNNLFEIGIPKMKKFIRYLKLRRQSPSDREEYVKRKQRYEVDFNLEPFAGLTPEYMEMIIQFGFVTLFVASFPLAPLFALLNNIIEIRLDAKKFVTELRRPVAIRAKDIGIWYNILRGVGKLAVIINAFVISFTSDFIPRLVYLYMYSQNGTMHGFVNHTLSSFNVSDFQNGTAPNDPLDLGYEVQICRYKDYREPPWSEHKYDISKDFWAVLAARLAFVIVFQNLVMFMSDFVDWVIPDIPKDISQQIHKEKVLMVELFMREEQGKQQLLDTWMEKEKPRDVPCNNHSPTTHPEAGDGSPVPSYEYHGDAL
ANO1 block = TMEM16A chloride channel inhibitors, primary screen, cell-based, HTS; normalized B-score (activity score, 25-100; higher = stronger inhibition) at 10 µM; AID 588511, 2011; HEK293 TMEM16A/YFP iodide influx fluorescence, ionomycin; 310,000 tested, 1.2% active; Anoctamin-1 (Mus musculus), Q8BHY3;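 active = ratio plate-corrected score three or more library SD toward inhibition, starting fluorescence score within five deviations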;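 also: score derived from kinetic fluorescence span divided by baseline fluorescence per well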
UBC13 polyUb = UBC13 polyubiquitin chain formation inhibitors, primary screen, biochemical, TR-FRET, uHTS; inhibition, % at 20 µM; Ubiquitin-conjugating enzyme E2 N (Homo sapiens), P61088; AID 485273, 2010; 330,000 tested, 0.47% active; in the data active = inhibition above about 45%, passing the limit was not always enough
Apaf-1 inh conf2 = Apaf-1 inhibitors, single-dose retest, confirmation, biochemical, fluorescence, DEVD-Rh110, 20 µM | shares compounds with Apaf-1 inh | reconstituted apoptosome, caspase-3 DEVD-Rh110 fluorescence | inhibition, % at 20 µM | 1,800 tested, 25% active;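 active = mean inhibition of at least 40% at 20 µM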
Rh110 quench = Rh110 fluorescence interference by putative Apaf-1 inhibitors, confirmation, artefact control for Apaf-1 inhibitor project, biochemical, 20 µM; 1,800 tested, under 10 active; activation (fluorescence interference), % at 20 µM; quenched caspase reaction; shares compounds with Apaf-1 inh; AID 504615, 2011;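 active = signal rise of 40% or more at 20 µM, treated as a fluorescence artifact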
Fluor interf inh = fluorescence interference of Apaf-1 inhibitor hits, dose response, artefact control for Apaf-1 inhibitor project. fluorescence interference counterscreen, Apaf-1 assay format. shares compounds with Apaf-1 inh. IC50, µM. AID 588538, 2011. 460 tested, under 10 active; call rule not given here
Each line names hits and unclear results; the compound was inactive in the other large screens (follow-up assays come after a bar, where shown). The list is not random: actives were taken first. Their share in the collection is about 2.4%.

C[C@H]1CC[C@H]2NCCN[C@H]2C1	none
Cc1ccc(C[n+]2c(-c3ccc(C)cc3)cc(-c3ccc(C)cc3)cc2-c2ccc(C)cc2)cc1	Apaf-1 inh 79, ANO1 block 100 (no result: DNA FID counter) | Apaf-1 inh conf2 inactive | Rh110 quench inactive
COCCOC(=O)c1c(N)n(Cc2ccc(OC)cc2)c2nc3ccccc3nc12	Apaf-1 inh 66 | Apaf-1 inh conf2 inactive | Rh110 quench inactive
O=C1N(c2cccc(Cl)c2)C(c2cccnc2)N2CCCN12 (centres undefined)	none
CCOC(=O)c1c(N)n(Cc2ccc(OC)cc2)c2nc3ccccc3nc12	none (no result: Apaf-1 inh, ANO1 activ, ANO1 block, UBC13 polyUb)
CCOC(=O)c1c(NS(=O)(=O)c2ccccc2)n(CCCOC)c2nc3ccccc3nc12	Apaf-1 inh 96 | Apaf-1 inh conf2 76 | Rh110 quench inactive | Fluor interf inh inactive
COCCCNC(=O)c1c(N)n(Cc2ccco2)c2nc3ccccc3nc12	none
Nc1c(C(=O)NCC2CCCO2)c2nc3ccccc3nc2n1Cc1ccco1 (centres undefined)	none
COc1cc2c(cc1OC)-c1c(OC)c(OC)cc3c1[C@H](C2)N(C)CC3	Apaf-1 inh 95 | Apaf-1 inh conf2 96 | Rh110 quench inactive | Fluor interf inh inactive
COC1C(O)C(C)OC(OC2CCC3(C)C(CCC4C3C(O)CC3(C)C(C5=CC(=O)OC5)CCC43O)C2)C1O (centres undefined)	none (no result: DNA FID counter, Apaf-1 inh, ANO1 block, UBC13 polyUb)
Cc1ccc(-n2cc(CNC(C)Cc3cnccn3)c(-c3cccc(C)c3)n2)cc1 (centres undefined)	none
CCN(CC)c1ccc(N=Cc2c(O)n(-c3cc(OC)ccc3OC)c(=O)[nH]c2=O)cc1	Apaf-1 inh 48 | Apaf-1 inh conf2 inactive | Rh110 quench inactive
CC(C)CCNC(=O)c1c(N)n(Cc2ccc3c(c2)OCO3)c2nc3ccccc3nc12	Apaf-1 inh 90 | Apaf-1 inh conf2 inactive | Rh110 quench inactive
COc1ccc(Cn2c(N)c(C(=O)NCc3ccco3)c3nc4ccccc4nc32)cc1OC	Apaf-1 inh 66 | Apaf-1 inh conf2 inactive | Rh110 quench inactive
O=c1[nH]c2ccccc2n1C1CCN(CCCC(c2ccc(F)cc2)c2ccc(F)cc2)CC1	Apaf-1 inh 56 | Apaf-1 inh conf2 inactive | Rh110 quench inactive
CC(C)CCn1c(N)c(C(=O)NCc2cccs2)c2nc3ccccc3nc21	Apaf-1 inh 89 | Apaf-1 inh conf2 inactive | Rh110 quench inactive
c1cncc(C2Nc3cccc4cccc(c34)N2)c1	Apaf-1 inh 42 | Apaf-1 inh conf2 inactive | Rh110 quench inactive
O=c1cc(C2CCNCC2)[nH][nH]1	Apaf-1 inh 58 | Apaf-1 inh conf2 inactive | Rh110 quench inactive
CN1CCC(C)(O)C2CCCCC21 (centres undefined)	none
COC(=O)C1=C(c2ccc(S(C)(=O)=O)cc2)C[C@@H]2CC[C@H]1N2C(=O)NCc1ccco1	none (no result: DNA FID counter)
COc1ccc(P2(=O)Nc3ccccc3N2)cc1	Apaf-1 inh 49 | Apaf-1 inh conf2 inactive | Rh110 quench inactive
CCCC1CCCCC12C(=O)NC(=O)NC2=O (centres undefined)	none (no result: DNA FID counter, Apaf-1 inh, ANO1 block, UBC13 polyUb)
CCCNC(=O)c1c(N)n(Cc2ccc3c(c2)OCO3)c2nc3ccccc3nc12	Apaf-1 inh 83 | Apaf-1 inh conf2 inactive | Rh110 quench inactive
COCCCn1c(N)c(C(=O)OCCOC)c2nc3ccccc3nc21	Apaf-1 inh 95 | Apaf-1 inh conf2 inactive | Rh110 quench inactive
CCN(CCO)c1ccc(N=Cc2c(O)n(C)c(=S)[nH]c2=O)cc1	Apaf-1 inh 51, ANO1 activ -10 | Apaf-1 inh conf2 inactive | Rh110 quench inactive
Cc1nc2c(=O)n(C)c(=O)nc-2n(C)n1	Apaf-1 inh 99 | Apaf-1 inh conf2 100 | Rh110 quench inactive | Fluor interf inh inactive
COc1cccc(CNCCc2cccc(F)c2)c1OC	none
O=C1C2CCCC1C(N1CCCCC1)CC2 (centres undefined)	none
CCCCCn1c(NC(=O)c2ccco2)c(C(=O)OCC)c2nc3ccccc3nc21	Apaf-1 inh 92 | Apaf-1 inh conf2 49 | Rh110 quench inactive | Fluor interf inh inactive
COCCNC(=O)c1c(NC(=O)c2ccc(Br)o2)n(Cc2ccccc2)c2nc3ccccc3nc12	Apaf-1 inh 67 | Apaf-1 inh conf2 inactive | Rh110 quench inactive
CC1(C)NC(=O)[C@H]2CCCN21	none (no result: DNA FID counter)
CC1(C(=O)O)CC12c1ccccc1-c1ccccc12 (centres undefined)	none (no result: DNA FID counter, Apaf-1 inh, ANO1 block, UBC13 polyUb)
C=CCNC(=O)c1c(N)n(CCN2CCOCC2)c2nc3ccccc3nc12	none
COCCNC(=O)c1c(N)n(CCC(C)C)c2nc3ccccc3nc12	Apaf-1 inh 82 | Apaf-1 inh conf2 inactive | Rh110 quench inactive
CCN(CC)c1ccc(N=Cc2c(O)n(CCc3ccc(OC)c(OC)c3)c(=O)[nH]c2=O)cc1	none (no result: Apaf-1 inh, UBC13 polyUb)
CCN1C(=O)N(CC)C(=O)C2(Cc3ccccc3N3CCN(c4ccccc4)CC32)C1=O (centres undefined)	none
c1cncc(C2CCCCN2)c1 (centres undefined)	none
CC(C)OCCCNC(=O)c1c(N)n(Cc2cccs2)c2nc3ccccc3nc12	Apaf-1 inh 95 | Apaf-1 inh conf2 inactive | Rh110 quench inactive
Nc1c(C(=O)OCC2CCCO2)c2nc3ccccc3nc2n1Cc1cccs1 (centres undefined)	Apaf-1 inh 56 | Apaf-1 inh conf2 inactive | Rh110 quench inactive
CN1CCN(c2ccc(F)cc2N)CC1	none
CCCCNC(=O)c1c(N)n(CCCOC)c2nc3ccccc3nc12	Apaf-1 inh 90 | Apaf-1 inh conf2 50 | Rh110 quench inactive | Fluor interf inh inactive
C=CCn1c(=O)c(C=Nc2cccnc2Cl)c(O)n(CCCC)c1=O	none
CN1CCN(c2nc(N)c(Br)c(Cl)n2)CC1	none
CCCN1CCc2cccc3c2[C@H]1Cc1ccc(O)c(O)c1-3	Apaf-1 inh 53 (no result: DNA FID counter) | Apaf-1 inh conf2 inactive | Rh110 quench inactive
COCCCNC(=O)c1c(NC(=O)c2ccco2)n(Cc2ccccc2)c2nc3ccccc3nc12	Apaf-1 inh 71 | Apaf-1 inh conf2 inactive | Rh110 quench inactive | Fluor interf inh inactive
COCCOC(=O)c1c(N)n(Cc2ccco2)c2nc3ccccc3nc12	none
